The source made the active and inactive calls. The calls are words filed in the database; no cut-off is given here.

Series [1] is described as follows: Inhibition of bacterial VIM2 (27 to 266 residues) expressed in Escherichia coli Transetta (DE3) cells using FC-5 as substrate by fluorescence assay. Details: species or system Bacteria.
A short description of series [2]: Inhibition of bacterial NDM1 (1 to 270 residues) expressed in Escherichia coli Transetta (DE3) cells using FC-5 as substrate by fluorescence assay. The arrangement: species or system Bacteria.
Series [3] is filed under the species Danio rerio. As to the kind of experiment: Toxicity in FLK-1 promoter EGFP transgenic zebrafish embryos assessed as effect on morphology at 20 uM incubated for 4 to 96 hrs post fertilization by fluorescence microscopic analysis. The class given is organism-based. The settings on record: in vivo.
The nature of series [4]: Inhibition of bacterial VIM2 (27 to 266 residues) expressed in Escherichia coli Transetta (DE3) cells using FC-5 as substrate in presence of 1 uM Zn2+ by fluorescence assay. Details: species or system Bacteria. In short, it runs like this: (§1)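 VIM-2 inhibition determined as dose-inhibition curves, with the assay run at added Zn(II) of 0, 1 or 100 µM.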
Series [5] is described as follows: Inhibition of bacterial VIM2 (27 to 266 residues) expressed in Escherichia coli Transetta (DE3) cells using FC-5 as substrate in presence of 100 uM Zn2+ by fluorescence assay. Details: species or system Bacteria. A digest of the protocol: as §1
Series [6] has as its system Bacteria. Briefly: Reversible inhibition of bacterial VIM2 (27 to 266 residues) expressed in Escherichia coli Transetta (DE3) cells at 0.77 uM using FC-5 as substrate up to 500 secs by jump dilution assay. In short, it runs like this: (§2)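 Jump-dilution reversibility test. VIM-2 at 100-fold its activity-assay concentration was preincubated with inhibitor for 30 min at room temperature, then rapidly diluted 100-fold, and enzyme activity was followed.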

The subject of series [7] is HEK-293T. As to the kind of experiment: Cytotoxicity against HEK293T cells assessed as reduction in cell viability at 50 uM after 72 hrs by MTT assay relative to control. Type of series: cell-based. The settings on record: human. A general note: Tetrazolium assays rely on reduction of a dye to a coloured formazan, in cell work by metabolically active cells.
Series [8] is filed under the species Danio rerio. As to the kind of experiment: Toxicity in FLK-1 promoter EGFP transgenic zebrafish embryos assessed as death at 20 uM incubated for 4 to 96 hrs post fertilization by fluorescence microscopic analysis. The note with it: in vivo. The class given is organism-based.
Series [9] is filed under the species Danio rerio. Briefly: Toxicity in FLK-1 promoter EGFP transgenic zebrafish embryos assessed as limited mobility at 20 uM incubated for 4 to 96 hrs post fertilization by fluorescence microscopic analysis. The class given is organism-based. The note with it: in vivo.
Series [10] addresses Metallo-beta-lactamase (Escherichia coli) (UniProt Q5U7L7). Briefly: Inhibition of Escherichia coli VIM2 expressed in Escherichia coli DH5alpha assessed as potentiation of meropenem induced antibacterial activity by measuring meropenem MIC at 100 uM after 16 to 20 hrs by CLSI broth microdilution method (reference value: 16 microg/ml). In short, it runs like this:
(§3)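 MICs of meropenem against E. coli DH5α carrying a VIM-2-encoding plasmid, and against a control E. coli strain, with meropenem alone or combined with inhibitor at fixed 100, 200 or 500 µM. Fold change is the MIC shift relative to meropenem alone.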
A general note: Dilution methods test growth across graded concentrations, often in twofold steps.

Series [11] shares this target. Briefly: Inhibition of Escherichia coli VIM2 expressed in Escherichia coli DH5alpha assessed as potentiation of meropenem induced antibacterial activity by measuring meropenem MIC at 200 uM after 16 to 20 hrs by CLSI broth microdilution method (reference value: 16 microg/ml). A digest of the protocol: as §3
The target is the same in series [12]. As to the kind of experiment: Inhibition of Escherichia coli VIM2 expressed in Escherichia coli DH5alpha assessed as potentiation of meropenem induced antibacterial activity by measuring meropenem MIC at 500 uM after 16 to 20 hrs by CLSI broth microdilution method (reference value: 16 microg/ml). A digest of the protocol: as §3
The test system of series [13] is Escherichia coli. Briefly: Growth inhibition of Escherichia coli DH5alpha after 16 to 20 hrs by CLSI broth microdilution method. The note with it: in vivo. The class given is organism-based, DH5[alpha]. A digest of the protocol: as §3
The test system of series [14] is Escherichia coli. As to the kind of experiment: Potentiation of meropenem induced antibacterial activity against Escherichia coli DH5alpha by measuring meropenem MIC at 100 uM after 16 to 20 hrs by CLSI broth microdilution method (reference value: <0.25 microg/ml). The class given is functional. The settings on record: DH5[alpha]. A digest of the protocol: as §3

For series [15], the system named is Escherichia coli. As to the kind of experiment: Potentiation of meropenem induced antibacterial activity against Escherichia coli DH5alpha by measuring meropenem MIC at 200 uM after 16 to 20 hrs by CLSI broth microdilution method (reference value: <0.25 microg/ml). The class given is functional. The note with it: DH5[alpha]. A digest of the protocol: as §3

Series [16] has as its system Escherichia coli. Briefly: Potentiation of meropenem induced antibacterial activity against Escherichia coli DH5alpha by measuring meropenem MIC at 500 uM after 16 to 20 hrs by CLSI broth microdilution method (reference value: <0.25 microg/ml). The class given is functional. The note with it: DH5[alpha]. In short, it runs like this: as §3
Series [17] concerns the target Metallo-beta-lactamase (Escherichia coli) (UniProt Q5U7L7). As to the kind of experiment: Inhibition of Escherichia coli VIM2 expressed in Escherichia coli DH5alpha assessed as potentiation of meropenem induced antibacterial activity by measuring fold reduction of meropenem MIC after 16 to 20 hrs by CLSI broth microdilution method relative to control. In short, it runs like this: as §3

The species named for series [18] is Danio rerio. Briefly: Toxicity in FLK-1 promoter EGFP transgenic zebrafish embryos assessed as effect on angiogenesis at 20 uM incubated for 4 to 96 hrs post fertilization by fluorescence microscopic analysis. The settings on record: in vivo. Type of series: organism-based.
In series [19] the test system is Escherichia coli. As to the kind of experiment: Growth inhibition of Escherichia coli DH5alpha expressing Escherichia coli VIM2 after 16 to 20 hrs by CLSI broth microdilution method. The class given is organism-based, DH5[alpha]. The settings on record: in vivo. In short, it runs like this: as §3
Series [20] has as its system Bacteria. Briefly: Reversible inhibition of bacterial VIM2 (27 to 266 residues) expressed in Escherichia coli Transetta (DE3) cells at 7.5 uM using FC-5 as substrate up to 500 secs by jump dilution assay. In short, it runs like this:
as §2

Series [21] in a line: Inhibition of N-terminal his-tagged bacterial VIM2 (27 to 266 residues) expressed in Escherichia coli BL21(DE3) pLyS cells. The arrangement: species or system Bacteria.
Series [22] in a line: Inhibition of N-terminal his-tagged bacterial NDM1 expressed in Escherichia coli BL21(DE3) pLyS cells. The arrangement: species or system Bacteria.
Series [23] deals with Bacteria. Briefly: Reversible inhibition of bacterial VIM2 (27 to 266 residues) expressed in Escherichia coli Transetta (DE3) cells at 0.14 uM using FC-5 as substrate up to 500 secs by jump dilution assay. In short, it runs like this: as §2

In series [1], `C[C@H](CS)C(=O)N[C@@H](Cc1ccc(O)cc1)C(=O)O` returned a half-inhibitory concentration (IC50) of 0.49 µM and a pIC50 of 6.31. For the same compound, in [2], the IC50 came to 326 µM and the pIC50 is 3.49.

Turning to `C[C@H](CS)C(=O)N[C@H](C(=O)O)c1ccc(O)cc1`, the IC50 came out at 0.077 µM in [1], 24 µM in [2], 0.0729 µM in series [4] and 0.066 µM in series [5]. For the same compound, the pIC50 in series [1] came to 7.11; in series [2], 4.62. Besides, the Activity entry in [3], in series [7], in series [8], in [9] and in [18] was “Non-Toxic” throughout. The inhibition entry in series [6] was “inactive”. The MIC was 16 µg/mL in series [10]; 16 µg/mL in series [11]; 8 µg/mL in series [12]; over 128 µg/mL in series [13]; under 0.25 µg/mL in [14]; under 0.25 µg/mL in [15]. Also, the MIC in series [16] is under 0.25 µg/mL; in [19], over 128 µg/mL. In series [17], the fold change (FC) is 2 to 4.

With `C[C@H](CS)C(=O)N1CCC[C@H]1C(=O)O` [CAPTOPRIL], the inhibition result in series [20] is “Active”.

As for `C[C@H](CS)C(=O)N[C@@H](Cc1ccccc1)C(=O)O`, the IC50 in [1] turned out to be 2.85 µM; in series [2], 233 µM. Also, the pIC50 in series [1] turned out to be 5.55; in series [2], 3.63.

Turning to `C[C@H](CS)C(=O)N[C@H](Cc1ccccc1)C(=O)O`, in [1], the IC50 was 0.121 µM and the pIC50 is listed as 6.92. For the same compound, in series [2], 7 µM corresponded to half-maximal inhibition (IC50) and the pIC50 was 5.16.

Regarding `C[C@H](CS)C(=O)N[C@H](C(=O)O)c1ccc(F)cc1`, in [1], the IC50 amounted to 0.121 µM and the pIC50 is reported as 6.92. In series [2], this compound returned a half-maximal inhibitory concentration (IC50) of 11.7 µM and a pIC50 of 4.93.

`C[C@H](CS)C(=O)N1CCC[C@@H]1C(=O)O` [D-CAPTOPRIL]: in series [21], it took 4.55 µM to reach half-maximal inhibition (IC50) and the negative-log IC50 (pIC50) is recorded as 5.34.

As to `C[C@H](CS)C(=O)N[C@@H](Cc1c[nH]c2ccccc12)C(=O)O`, in series [21], the IC50 turned out to be 1.06 µM and the negative logarithm of the IC50 (pIC50) is on record as 5.97. In [22], this compound yielded an IC50 of 24.8 µM and a pIC50 of 4.61.

Consider `C[C@H](CS)C(=O)N[C@@H](C(=O)O)c1ccc(F)cc1`, for which, in series [1], the IC50 came out at 0.055 µM and the pIC50 is 7.26. For the same compound, in series [2], 5.59 µM corresponded to half-maximal inhibition (IC50) and the pIC50 came to 5.25.

`C[C@H](CS)C(=O)N[C@@H](C(=O)O)c1ccccc1`: the figures for the IC50 in series [1] and in series [2] were 0.057 µM and 20.5 µM, respectively. Besides, the pIC50 in series [1] is recorded as 7.25; in series [2] it was 4.69.

In [1], `C[C@H](CS)C(=O)N[C@H](Cc1ccc(O)cc1)C(=O)O` displayed an IC50 of 0.276 µM and a pIC50 of 6.56. In series [2], this compound returned an IC50 of 73.1 µM and a pIC50 of 4.14.

For `C[C@H](CS)C(=O)N[C@@H](C(=O)O)c1ccc(O)cc1`, the IC50 in series [1] was 0.00957 to 0.0137 µM; in series [2], 3.57 µM; in series [4] it was 0.0148 µM; in series [5], 0.0123 µM. The pIC50 in [1] is 7.86; in [2] it was 5.45. Moreover, the Activity entry is “Non-Toxic” in [3]; 8% in [7]; “Non-Toxic” in [8]; “Non-Toxic” in series [9]; “Non-Toxic” in series [18]. Moreover, in series [23], the inhibition result was “inactive”. Besides, the MIC is 8 µg/mL in series [10]; 8 µg/mL in series [11]; 4 µg/mL in series [12]; over 128 µg/mL in series [13]; under 0.25 µg/mL in series [14]; under 0.25 µg/mL in series [15]. The results for the MIC in series [16] and in series [19] were under 0.25 µg/mL and over 128 µg/mL, respectively. Also, the fold change (FC) in [17] fell in the range of 2 to 4.

On to `C[C@H](CS)C(=O)N[C@H](C(=O)O)c1ccccc1`, for which the IC50 in series [1] was 0.039 µM; in series [2], 8.77 µM. Further, the figures for the pIC50 in [1] and in [2] were 7.41 and 5.06, respectively.

On to `C[C@H](CS)C(=O)N[C@H](Cc1c[nH]c2ccccc12)C(=O)O`, for which, in series [21], the IC50 stood at 0.05 µM and the pIC50 came out at 7.26. In [22], this compound had an IC50 of 64.8 µM and a pIC50 of 4.19.

Usually IC50 stands for the midpoint of a concentration-inhibition curve. The pIC50 is the IC50 on a negative log10 scale, so that one unit is a factor of ten. A lower pIC50 goes with a high IC50.

These data come from ChEMBL document CHEMBL4145490, “((S)-3-Mercapto-2-methylpropanamido)acetic acid derivatives as metallo-β-lactamase inhibitors: Synthesis, kinetic and crystallographic studies” (Eur J Med Chem, 2018).
